Experimental data taken from ChEMBL document CHEMBL4680268, “Pharmacomodulations of the benzoyl-thiosemicarbazide scaffold reveal antimicrobial agents targeting d-alanyl-d-alanine ligase in bacterio” (Eur J Med Chem, 2020).
Values after ≈ are worked out from the molar mass of the structure shown. Active and inactive are the calls of the source. No cut-off for these calls is given here.

Columns and labels:
Staphylococcus aureus [1] = assay: Antibacterial activity against Staphylococcus aureus ATCC 25923 assessed as reduction in bacterial growth incubated for 18 to 24 hrs by broth microdilution method; type: functional; settings: time 18-24 hrs
Enterococcus faecalis [2] = assay: Antibacterial activity against Enterococcus faecalis ATCC 29212 assessed as reduction in bacterial growth incubated for 18 to 24 hrs by broth microdilution method; type: functional; settings: time 18-24 hrs
Enterococcus faecalis [3] = assay: Inhibition of recombinant Enterococcus faecalis C-terminal His6-tagged DdlB expressed in Escherichia coli LMG194 assessed as residual activity using D-Ala as substrate at 100 uM preincubated with enzyme for 30 mins followed by substrate addition and measured after 20 mins by malachite green based colorimetric analysis relative to control; settings: time 50.0 min
Summary of the method: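 Purified E. faecalis His-tagged DdlB (20 mg/L) preincubated 30 min at 30 °C with 100 µM compound and 500 µM ATP in 20 mM Tris-HCl pH 7.4, 10 mM MgCl₂, 10 mM KCl, 10% DMSO; 1 mM D-Ala added, 20 min at 30 °C. Phosphate detected with malachite green reagent, A650 after 25 min dark; residual activity versus no-inhibitor control, triplicate.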

Staphylococcus aureus [4] = assay: Antibacterial activity against hospital-acquired methicillin/ciprofloxacin and moxifloxacin resistant Staphylococcus aureus SA481 assessed as reduction in bacterial growth incubated for 18 to 24 hrs by broth microdilution method; type: functional; settings: time 18-24 hrs
Summary of the method: (§1)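 Broth microdilution in cation-adjusted Mueller-Hinton broth per CLSI; inoculum 10⁶ bacteria/mL. Two-fold serial dilutions, compound in broth with 5% DMSO mixed 1:1 with bacterial suspension, giving 2.5% DMSO final. Top concentration 0.1, 0.4 or 0.8 mM depending on solubility. Incubated 18–24 h at 37 °C. MIC = lowest concentration preventing visible growth.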

Staphylococcus aureus [5] = assay: Antibacterial activity against methicillin and linezolid resistant Staphylococcus aureus NRS119 assessed as reduction in bacterial growth incubated for 18 to 24 hrs by broth microdilution method; type: functional; settings: time 18-24 hrs; summary of the method: as §1
Staphylococcus aureus [6] = assay: Antibacterial activity against methicillin resistant and vancomycin intermediate resistant Staphylococcus aureus MU50 assessed as reduction in bacterial growth incubated for 18 to 24 hrs by broth microdilution method; type: functional; settings: time 18-24 hrs; summary of the method: as §1
[7] = Inhibition of recombinant Enterococcus faecalis C-terminal His6-tagged DdlB expressed in Escherichia coli LMG194 using D-Ala as substrate preincubated with enzyme for 30 mins followed by substrate addition and measured after 20 mins by malachite green based colorimetric analysis
Summary of the method: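 DdlB (20 mg/L) malachite green phosphate assay: enzyme, inhibitor and 500 µM ATP preincubated 30 min at 30 °C in Tris-HCl pH 7.4 buffer with MgCl₂, KCl and 10% DMSO, then 1 mM D-Ala for 20 min; A650 read. IC₅₀ from 11 concentrations, also run with 0.01% Triton X-100; mean ± SD of triplicates, n ≥ 2; EC₅₀ given where maximal inhibition stayed below 50%.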

Enterococcus faecalis [8] = assay: Antibacterial activity against vancomycin resistant Enterococcus faecalis BM4390 harboring VanB mutant with inactive Ddl and constitutive expression of D-Ala-D-Lac assessed as reduction in bacterial growth incubated for 18 to 24 hrs by broth microdilution method; type: functional; settings: time 18-24 hrs; summary of the method: as §1
Klebsiella pneumoniae = assay: Antibacterial activity against Klebsiella pneumoniae ATCC700603 assessed as reduction in bacterial growth incubated for 18 to 24 hrs by broth microdilution method; type: functional, organism-based; settings: 700603, time 18-24 hrs
Summary of the method: (§2)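 Microdilution in cation-adjusted Mueller-Hinton broth per CLSI; two-fold compound series in CAMHB with 5% DMSO mixed 1:1 with bacterial suspension, giving 10⁶ bacteria/mL inoculum and 2.5% DMSO final. Top concentrations 0.1, 0.4 or 0.8 mM depending on solubility. Incubated 18–24 h at 37 °C; MIC read as lowest concentration preventing visible growth.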

Enterococcus faecalis [9] = assay: Antibacterial activity against vancomycin resistant Enterococcus faecalis BM4575 harboring VanE genotype, constitutive expression of Ddl and VanE D-Ala-D-Ser ligase assessed as reduction in bacterial growth incubated for 18 to 24 hrs by broth microdilution method; type: functional; settings: time 18-24 hrs; summary of the method: as §1
Escherichia coli = assay: Antibacterial activity against Escherichia coli ATCC 25922 assessed as reduction in bacterial growth incubated for 18 to 24 hrs by broth microdilution method; type: functional, organism-based; settings: time 18-24 hrs; summary of the method: as §2
Staphylococcus aureus [10] = assay: Antibacterial activity against community-acquired methicillin and erythromycin resistant Staphylococcus aureus SA325 assessed as reduction in bacterial growth incubated for 18 to 24 hrs by broth microdilution method; type: functional; settings: time 18-24 hrs; summary of the method: as §1
Pseudomonas aeruginosa = assay: Antibacterial activity against Pseudomonas aeruginosa PAO1 assessed as reduction in bacterial growth incubated for 18 to 24 hrs by broth microdilution method; type: functional, organism-based; settings: time 18-24 hrs; summary of the method: as §2
Staphylococcus aureus [11] = assay: Antibacterial activity against hospital-acquired vancomycin resistant Staphylococcus aureus VRS-1 assessed as reduction in bacterial growth incubated for 18 to 24 hrs by broth microdilution method; type: functional; settings: time 18-24 hrs; summary of the method: as §1
Enterococcus faecalis [12] = assay: Antibacterial activity against vancomycin resistant Enterococcus faecalis JH2-2::C1 harboring constitutive expression of Ddl and vanB ligase assessed as reduction in bacterial growth incubated for 18 to 24 hrs by broth microdilution method; type: functional; settings: time 18-24 hrs; summary of the method: as §1

SMILES | MIC (Staphylococcus aureus [1]) [µM] | MIC (Enterococcus faecalis [2]) [µM] | Activity (Enterococcus faecalis [3]) [%] | MIC (Staphylococcus aureus [4]) [µM] | MIC (Staphylococcus aureus [5]) [µM] | MIC (Staphylococcus aureus [6]) [µM] | IC50 [7] [µM] | MIC (Enterococcus faecalis [8]) [µM] | Activity (Klebsiella pneumoniae) | MIC (Enterococcus faecalis [9]) [µM] | Activity (Escherichia coli) | MIC (Staphylococcus aureus [10]) [µM] | Activity (Pseudomonas aeruginosa) | MIC (Staphylococcus aureus [11]) [µM] | MIC (Enterococcus faecalis [12]) [µM]
Nc1ccccc1-c1n[nH]c(=S)n1-c1ccccc1 | > 800 | > 800 | > 100 | – | – | – | – | – | – | – | – | – | – | – | –
O=C(O)c1cn(C2CC2)c2cc(N3CCNCC3)c(F)cc2c1=O [CIPROFLOXACIN] | – | – | – | 770 (≈ 255 µg/mL) | – | – | – | – | – | – | – | – | – | – | –
Fc1ccc2c(c1F)Oc1ccccc1-c1n[nH]c(=S)n1-2 | > 400 | > 400 | > 100 | – | – | – | – | – | – | – | – | – | – | – | –
CC(=O)NC[C@H]1CN(c2ccc(N3CCOCC3)c(F)c2)C(=O)O1 [LINEZOLID] | – | – | – | – | 190 (≈ 64.1 µg/mL) | 3 (≈ 1.01 µg/mL) | – | – | – | – | – | – | – | – | –
COc1ccccc1C(=O)NNC(=S)Nc1ccc(Cl)c(Cl)c1 | > 100 | > 100 | > 100 | – | – | – | – | – | – | – | – | – | – | – | –
COc1ccc(O)c(-c2n[nH]c(=S)n2-c2ccccc2)c1 | > 800 | > 800 | > 50 | – | – | – | 133 | – | – | – | – | – | – | – | –
Oc1ccccc1-c1n[nH]c(=S)n1-c1ccc(F)c(F)c1 | > 400 | > 400 | > 100 | – | – | – | – | – | – | – | – | – | – | – | –
Oc1ccccc1-c1n[nH]c(=S)n1-c1ccc(F)cc1 | > 800 | > 800 | – | – | – | – | 60 | – | – | – | – | – | – | – | –
O=C(NNC(=S)Nc1ccccc1)c1ccccc1O | 800 (≈ 230 µg/mL) | > 800 | – | 800 (≈ 230 µg/mL) | > 800 | 800 (≈ 230 µg/mL) | 0.74 | > 800 | inactive | > 800 | inactive | 800 (≈ 230 µg/mL) | inactive | 800 (≈ 230 µg/mL) | > 800
O=C(NC(=S)NNC(=O)c1ccccc1O)c1ccc(Cl)c(Cl)c1 | 25 (≈ 9.61 µg/mL) | 50 (≈ 19.2 µg/mL) | > 50 | 25 (≈ 9.61 µg/mL) | 25 (≈ 9.61 µg/mL) | 25 (≈ 9.61 µg/mL) | 1.15 | 25 (≈ 9.61 µg/mL) | inactive | 50 (≈ 19.2 µg/mL) | inactive | 50 (≈ 19.2 µg/mL) | inactive | 100 (≈ 38.4 µg/mL) | 12.5 (≈ 4.8 µg/mL)
O=C(NNC(=S)Nc1ccc(F)c(F)c1F)c1ccccc1O | 200 (≈ 68.3 µg/mL) | 200 (≈ 68.3 µg/mL) | – | 400 (≈ 137 µg/mL) | 400 (≈ 137 µg/mL) | 400 (≈ 137 µg/mL) | 0.64 | > 400 | inactive | 400 (≈ 137 µg/mL) | inactive | 400 (≈ 137 µg/mL) | inactive | 400 (≈ 137 µg/mL) | > 400
COc1ccccc1-c1n[nH]c(=S)n1-c1ccc(Cl)c(Cl)c1 | > 400 | > 400 | > 100 | – | – | – | – | – | – | – | – | – | – | – | –
Oc1ccccc1-c1nnc(S)n1-c1ccccc1 | > 800 | > 800 | > 100 | – | – | – | – | – | – | – | – | – | – | – | –
O=C(NC(=S)NNC(=O)c1ccccc1O)c1ccccc1 | 100 (≈ 31.5 µg/mL) | 100 (≈ 31.5 µg/mL) | > 50 | 100 (≈ 31.5 µg/mL) | > 100 | > 100 | 0.81 | > 100 | inactive | > 100 | inactive | 100 (≈ 31.5 µg/mL) | inactive | 100 (≈ 31.5 µg/mL) | > 100
O=C(NNC(=S)Nc1ccc(Cl)c(Cl)c1)c1ccccc1 | > 100 | > 100 | > 100 | – | – | – | – | – | – | – | – | – | – | – | –
